Experiments:
Format in all cases: cell-based
[1] = test system: A549 – Homo sapiens lung carcinoma; test: MTT cytotoxicity assay, A549; settings: A549, 24 h, read-out: IC50 values (μM) A549
Summary of the method: (§1)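 Test compound at 1 to 100 μM for 24 h. MTT (0.5 mg mL−1) added for 3 h, formazan dissolved in DMSO, absorbance read. Run in triplicate; IC50 calculated.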

[2] = test system: DU145 – Homo sapiens prostrate carcinoma; test: MTT cytotoxicity assay, DU145; settings: DU-145, 24 h, read-out: IC50 values (μM) DU145
Summary of the method: as §1

[3] = test system: B16-F10 – Mus musculus mouse skin melanoma; test: MTT cytotoxicity assay, B16-F10; settings: B16-F10, 24 h, read-out: IC50 values (μM) B16-F10
Summary of the method: as §1

[4] = test system: Hep G2 – Homo sapiens hepatocellular carcinoma; test: MTT cytotoxicity assay, HepG2; settings: HepG2, 24 h, read-out: IC50 values (μM) HEPG2
Summary of the method: as §1

[5] = test system: CHO-K1 – Cricetulus griseus chinese hamster ovary cells; test: MTT cytotoxicity assay, non-cancerous CHO-K1; settings: CHO-K1, 24 h, read-out: IC50 values (μM) CHO

O=C(Nc1ccccc1)c1ccccc1-n1c(=O)[nH]c2ccccc2c1=O [Compound 3a, 2-(2,4-dioxo-1,2-dihydroquinazolin-3(4H)-yl)-N-phenylbenzamide]
IC50 [1]: 29.4 ± 0.45 µM | IC50 [2]: 14.83 ± 0.13 µM | IC50 [3]: 39.51 ± 0.13 µM | IC50 [4]: 8.73 ± 0.02 µM

COc1ccc(NC(=O)c2ccccc2-n2c(=O)[nH]c3ccccc3c2=O)cc1 [Compound 3b, 2-(2,4-dioxo-1,2-dihydroquinazolin-3(4H)-yl)-N-(4-methoxyphenyl)benzamide]
IC50 [1]: 19.5 ± 0.25 µM | IC50 [2]: 11.56 ± 0.06 µM | IC50 [3]: 24.8 ± 0.7 µM | IC50 [4]: 23.3 ± 0.52 µM

Cc1ccc(NC(=O)c2ccccc2-n2c(=O)[nH]c3ccccc3c2=O)cc1 [Compound 3c, 2-(2,4-dioxo-1,2-dihydroquinazolin-3(4H)-yl)-N-(p-tolyl)benzamide]
IC50 [1]: 15.2 ± 0.7 µM | IC50 [2]: 11.49 ± 0.04 µM | IC50 [3]: 17.9 ± 0.17 µM | IC50 [4]: 5.33 ± 0.12 µM

O=C(Nc1ccc(Br)cc1)c1ccccc1-n1c(=O)[nH]c2ccccc2c1=O [Compound 3e, N-(4-Bromophenyl)-2-(2,4-dioxo-1,2-dihydroquinazolin-3(4H)-yl)benzamide]
IC50 [1]: 11.7 ± 0.14 µM | IC50 [5]: 69.4 ± 5.17 µM | IC50 [2]: 12.05 ± 0.02 µM | IC50 [3]: 14.67 ± 0.05 µM | IC50 [4]: 9.48 ± 0.05 µM

CCCCNC(=O)c1cc(Cl)ccc1-n1c(=O)[nH]c2ccccc2c1=O [Compound 3g, N-Butyl-5-chloro-2-(2,4-dioxo-1,2-dihydroquinazolin-3(4H)-yl)benzamide]
IC50 [1]: 30.4 ± 5.52 µM | IC50 [2]: 18.65 ± 0.08 µM | IC50 [3]: 20.5 ± 0.91 µM | IC50 [4]: 15.3 ± 0.78 µM

CCNC(=O)c1ccccc1-n1c(=O)[nH]c2ccccc2c1=O [Compound 3h, 2-(2,4-Dioxo-1,2-dihydroquinazolin-3(4H)-yl)-N-ethylbenzamide]
IC50 [1]: 34.8 ± 4.65 µM | IC50 [5]: 94.2 ± 2.44 µM | IC50 [2]: 10.44 ± 0.02 µM | IC50 [3]: 27.1 ± 0.68 µM | IC50 [4]: 16.7 ± 1.72 µM

COc1ccc(NC(=O)c2ccccc2-n2c(=O)[nH]c3ccc(F)cc3c2=O)cc1 [Compound 3j, 2-(6-Fluoro-2,4-dioxo-1,2-dihydroquinazolin-3(4H)-yl)-N-(4-methoxyphenyl)benzamide]
IC50 [1]: 30.4 ± 1.35 µM | IC50 [2]: 12.3 ± 0.17 µM | IC50 [3]: 34.3 ± 1.55 µM | IC50 [4]: 8.74 ± 0.34 µM

O=C(Nc1ccc(F)cc1)c1ccccc1-n1c(=O)[nH]c2ccc(F)cc2c1=O [Compound 3k, 2-(6-Fluoro-2,4-dioxo-1,2-dihydroquinazolin-3(4H)-yl)-N-(4-fluorophenyl)benzamide]
IC50 [1]: 17.2 ± 0.41 µM | IC50 [2]: 11.59 ± 0.06 µM | IC50 [3]: 30 ± 0.42 µM | IC50 [4]: 28.7 ± 0.92 µM

O=C(Nc1ccc(Br)cc1)c1ccccc1-n1c(=O)[nH]c2ccc(F)cc2c1=O [Compound 3l, N-(4-Bromophenyl)-2-(6-fluoro-2,4-dioxo-1,2-dihydroquinazolin-3(4H)-yl)benzamide]
IC50 [1]: 17.4 ± 0.18 µM | IC50 [5]: 51.5 ± 2.74 µM | IC50 [2]: 12.63 ± 0.08 µM | IC50 [3]: 28.5 ± 0.31 µM | IC50 [4]: 7.77 ± 0.02 µM

CCNC(=O)c1ccccc1-n1c(=O)[nH]c2ccc(F)cc2c1=O [Compound 3m, N-Ethyl-2-(6-fluoro-2,4-dioxo-1,2-dihydroquinazolin-3(4H)-yl)benzamide]
IC50 [1]: 26.3 ± 1.32 µM | IC50 [5]: 88 ± 3.56 µM | IC50 [2]: 19.39 ± 0.14 µM | IC50 [3]: 41.4 ± 0.81 µM | IC50 [4]: 20.2 ± 0.31 µM

O=C(Nc1ccccc1)c1ccccc1-n1c(=O)[nH]c2ccc(Cl)cc2c1=O [Compound 3n, 2-(6-Chloro-2,4-dioxo-1,2-dihydroquinazolin-3(4H)-yl)-N-phenylbenzamide]
IC50 [1]: 14.7 ± 0.18 µM | IC50 [5]: 73.9 ± 2.81 µM | IC50 [2]: 10.4 ± 0.13 µM | IC50 [3]: 14.83 ± 0.01 µM | IC50 [4]: 12.3 ± 0.26 µM

O=C(Nc1ccc(F)cc1)c1ccccc1-n1c(=O)[nH]c2ccc(Cl)cc2c1=O [Compound 3o, 2-(6-Chloro-2,4-dioxo-1,2-dihydroquinazolin-3(4H)-yl)-N-(4-fluorophenyl)benzamide]
IC50 [1]: 26.3 ± 1.03 µM | IC50 [5]: 74.5 ± 9.44 µM | IC50 [2]: 5.17 ± 0.07 µM | IC50 [3]: 16.03 ± 0.06 µM | IC50 [4]: 3.02 ± 0.06 µM

CCNC(=O)c1ccccc1-n1c(=O)[nH]c2ccc(Cl)cc2c1=O [Compound 3p, 2-(6-Chloro-2,4-dioxo-1,2-dihydroquinazolin-3(4H)-yl)-N-ethylbenzamide]
IC50 [1]: 22.8 ± 0.71 µM | IC50 [2]: 13.02 ± 0.03 µM | IC50 [3]: 31.67 ± 0.14 µM | IC50 [4]: 33.9 ± 0.71 µM

CCCCNC(=O)c1cc(Cl)ccc1-n1c(=O)[nH]c2ccc(Cl)cc2c1=O [Compound 3q, N-Butyl-5-chloro-2-(6-chloro-2,4-dioxo-1,2-dihydroquinazolin-3(4H)-yl)benzamide]
IC50 [1]: 28.7 ± 1.38 µM | IC50 [2]: 9.37 ± 0.03 µM | IC50 [3]: 36.46 ± 0.1 µM | IC50 [4]: 8.51 ± 0.2 µM

O=C(Nc1ccccc1)c1ccccc1-n1c(=O)[nH]c2ccc([N+](=O)[O-])cc2c1=O [Compound 3r, 2-(6-Nitro-2,4-dioxo-1,2-dihydroquinazolin-3(4H)-yl)-N-phenylbenzamide]
IC50 [1]: 16.7 ± 0.3 µM | IC50 [2]: 15.59 ± 0.07 µM | IC50 [3]: 33.13 ± 0.12 µM | IC50 [4]: 16 ± 0.51 µM

O=c1[nH]cc(F)c(=O)[nH]1 [Compound 5FU, 5-fluorouracil, reference compound]
IC50 [1]: 29.6 ± 1.64 µM | IC50 [2]: 16.32 ± 0.02 µM | IC50 [3]: 7.55 ± 0.01 µM | IC50 [4]: 23 ± 0.27 µM

COc1cccc2c1C(=O)c1c(O)c3c(c(O)c1C2=O)C[C@@](O)(C(=O)CO)C[C@@H]3O[C@H]1C[C@H](N)[C@H](O)[C@H](C)O1 [Doxorubicin, doxorubicin, reference compound]
IC50 [1]: 0.55 ± 0.16 µM | IC50 [2]: 0.363 ± 0.01 µM | IC50 [3]: 0.7 ± 0.56 µM | IC50 [4]: 0.72 ± 0.012 µM
